ChEMBL document CHEMBL5329218, “Novel styryl-thiazole hybrids as potential anti-Alzheimer's agents” (RSC Med Chem, 2023)
Activity calls are given as the source filed them. The calls are words filed in the database; no cut-off is given here.

Key:
[1] = Genotoxicity in human SH-SY5Y cells assessed as nuclear abnormalities by measuring total notched mutations at 100 ug/ml incubated for 24 hrs by Hoechst 33258 staining based fluorescent microscopy (reference value: 5); format: toxicity, cell-based; settings: dose 100 µg/ml
SH-SY5Y [2] = assay: Antialzheimer activity against RA/BDNF-treated human SH-SY5Y cells assessed as cell viability at 12.5 to 100 ug/ml incubated for 24 hrs by MTT assay; format: functional, cell-based; settings: dose 12.5-100 µg/ml
Summary of the method: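 SH-SY5Y grown in DMEM:F12 with 10% FBS at 37 °C, 5% CO2. Differentiated with 10 µM retinoic acid to day 8 (3% FBS medium refreshed every 2 days), then 25 nM BDNF for 5 days. Compound exposure, then MTT for 3 h at 37 °C. Formazan dissolved in DMSO, absorbance at 570 nm. 1.0% Triton X-100 as control.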

[3] = Genotoxicity in human SH-SY5Y cells assessed as nuclear abnormalities by measuring total micronucleus at 100 ug/ml incubated for 24 hrs by Hoechst 33258 staining based fluorescent microscopy (reference value: 6); format: toxicity, cell-based; settings: dose 100 µg/ml
[4] = Genotoxicity in human SH-SY5Y cells assessed as nuclear abnormalities by measuring total lobbed nucleus at 100 ug/ml incubated for 24 hrs by Hoechst 33258 staining based fluorescent microscopy (reference value: 5); format: toxicity, cell-based; settings: dose 100 µg/ml
[5] = Genotoxicity in human SH-SY5Y cells assessed as mean nuclear abnormalities measured per 1000 cells at 100 ug/ml incubated for 24 hrs by Hoechst 33258 staining based fluorescent microscopy (reference value: 0.016 +/- 0.007); format: toxicity, cell-based; settings: dose 100 µg/ml
SH-SY5Y [6] = assay: Neuroprotective activity against amyloid beta 1-42-treated human SH-SY5Y cells assessed as decrease in AChE activity incubated for 30 mins by microplate reader analysis (reference value: 459.6 +/- 32.152 mU/ml); format: functional; settings: dose 0.5 mM
SH-SY5Y [7] = assay: Neuroprotective activity against amyloid beta 1-42-treated human SH-SY5Y cells assessed as decrease in beta-secretase activity measured per mg protein incubated for 30 mins by microplate reader analysis (reference value: 54.35 +/- 4.34 RFU); format: functional; settings: 0.5 h
Acetylcholinesterase = Acetylcholinesterase (Homo sapiens, UniProt P22303); assay: Inhibition of AChE (unknown origin) using acetylthiocholine iodide as substrate prewarmed for 10 mins followed by substrate addition measured after 15 mins by DTNB assay
Summary of the method: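 Purified AChE at 0.005 unit per well in 50 mM Na2HPO4, pH 7.7. Test compound at 0.5 mM per well, read at 405 nm, then preincubated 10 min at 37 °C. Started with acetylthiocholine iodide and DTNB (each 0.5 mM per well). Absorbance at 405 nm after 15 min at 37 °C. Eserine reference, triplicate; % inhibition versus control, IC50 by kinetics fitting.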

Beta-secretase 1 = Beta-secretase 1 (Homo sapiens, UniProt P56817); assay: Inhibition of BACE1 (unknown origin) expressed in baculovirus expression system using Rh-EVNLDAEFKQuencher peptide substrate incubated for 90 mins by FRET assay
SH-SY5Y [8] = assay: Neuroprotective activity against amyloid beta 1-42-treated human SH-SY5Y cells assessed as reduction in beta amyloid aggregation by Congo Red dye based analysis; format: functional, cell-based
Summary of the method: (§1)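 SH-SY5Y differentiated with RA then BDNF. Aβ1-42 pre-fibrillized at 20 µM in medium for 24 h, then 20 µM added with compounds for 24 h. Cells fixed in 4% paraformaldehyde at 4 °C for 30 min. Stained with 1 µM Congo red for 1 h in the dark, washed with PBS, dye extracted into DMSO, absorbance at 497 nm.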

SH-SY5Y [9] = assay: Neuroprotective activity against amyloid beta 1-42-treated human SH-SY5Y cells assessed as increase in cell viability at 25 ug/ml incubated for 24 hrs by MTT assay relative to control; settings: dose 25 µg/ml
SH-SY5Y [10] = assay: Neuroprotective activity against amyloid beta 1-42-treated human SH-SY5Y cells assessed as reduction in beta amyloid aggregation by Congo Red dye based analysis relative to control; format: functional; set-up: scale not given: the % may be the effect or the level left; summary of the method: as §1
SH-SY5Y [11] = assay: Neuroprotective activity against amyloid beta 1-42-treated human SH-SY5Y cells assessed as increase in cell viability at 50 ug/ml incubated for 24 hrs by MTT assay relative to control; settings: dose 50 µg/ml

Sequence of Beta-secretase 1 (P56817 whole entry): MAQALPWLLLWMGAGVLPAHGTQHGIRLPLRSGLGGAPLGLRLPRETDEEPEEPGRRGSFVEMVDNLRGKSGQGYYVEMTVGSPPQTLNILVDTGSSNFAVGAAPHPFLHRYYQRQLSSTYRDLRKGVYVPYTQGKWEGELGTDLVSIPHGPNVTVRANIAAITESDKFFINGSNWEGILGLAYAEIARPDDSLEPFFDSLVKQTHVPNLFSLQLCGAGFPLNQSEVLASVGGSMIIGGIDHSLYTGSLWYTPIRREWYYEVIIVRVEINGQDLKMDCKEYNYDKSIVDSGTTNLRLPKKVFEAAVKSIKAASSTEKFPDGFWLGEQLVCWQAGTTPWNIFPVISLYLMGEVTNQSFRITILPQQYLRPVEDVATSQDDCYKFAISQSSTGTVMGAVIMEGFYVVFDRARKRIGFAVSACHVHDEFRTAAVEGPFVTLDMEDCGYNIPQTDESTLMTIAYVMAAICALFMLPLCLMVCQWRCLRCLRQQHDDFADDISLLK
Sequence of Acetylcholinesterase (P22303 whole entry): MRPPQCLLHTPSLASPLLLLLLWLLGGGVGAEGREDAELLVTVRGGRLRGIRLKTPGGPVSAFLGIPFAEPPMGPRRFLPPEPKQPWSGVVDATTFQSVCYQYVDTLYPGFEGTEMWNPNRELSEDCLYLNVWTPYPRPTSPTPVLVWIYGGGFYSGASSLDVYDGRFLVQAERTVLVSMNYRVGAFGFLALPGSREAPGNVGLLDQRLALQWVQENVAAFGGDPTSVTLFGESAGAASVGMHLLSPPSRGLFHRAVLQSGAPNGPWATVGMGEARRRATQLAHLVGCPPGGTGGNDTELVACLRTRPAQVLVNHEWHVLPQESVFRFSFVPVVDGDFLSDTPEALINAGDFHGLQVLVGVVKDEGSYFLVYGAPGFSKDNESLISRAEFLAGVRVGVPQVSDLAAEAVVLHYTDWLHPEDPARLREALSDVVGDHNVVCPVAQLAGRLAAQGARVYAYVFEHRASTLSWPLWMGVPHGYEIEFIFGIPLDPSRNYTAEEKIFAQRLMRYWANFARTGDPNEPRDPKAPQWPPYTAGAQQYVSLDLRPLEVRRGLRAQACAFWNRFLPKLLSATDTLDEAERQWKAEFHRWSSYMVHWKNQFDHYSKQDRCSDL

Row | SMILES | Activity [1] | Activity (SH-SY5Y [2]) | Activity [3] | Activity [4] | Activity [5] | Activity (SH-SY5Y [6]) [mU/ml] | Activity (SH-SY5Y [7]) [RFU] | IC50 (Acetylcholinesterase) [µM] | IC50 (Beta-secretase 1) [µM] | Activity (SH-SY5Y [8]) | Activity (SH-SY5Y [9]) [%] | Activity (SH-SY5Y [10]) [%] | Activity (SH-SY5Y [11]) [%]
1 | Brc1ccc(-c2csc(/C=C/c3ccccc3)n2)cc1 | 9 | Active | 4 | 5 | 0.017 | 375.6 | 17.41 | 229 | 44.4 | Active | ~30 | – | –
2 | COc1ccc(/C=C/c2nc(-c3ccc(OC)cc3)cs2)cc1 | 5 | Active | 6 | 6 | 0.017 | 397.6 | 14.13 | 197 | 78.2 | – | – | >80 | ~34
